# Data from ChEMBL document CHEMBL4392836, “Second-generation aryl isonitrile compounds targeting multidrug-resistant Staphylococcus aureus” (Bioorg Med Chem, 2019).
# Calls of active or inactive are those of the source. No cut-off for these calls is given here.
# How the values were obtained:
# [1] = tested on: Staphylococcus aureus; assay: Antibacterial activity against methicillin-resistant Staphylococcus aureus NRS123 USA400 after 18 to 24 hrs by broth microdilution assay; format: functional
# How it was run: (§1)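 CLSI broth microdilution with modifications. Bacteria cultured in TSB and exposed to compounds or control antibiotics in triplicate. Plates incubated aerobically at 37 °C for 18–24 h. MIC is the lowest concentration preventing visible growth.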
# [2] = tested on: Staphylococcus aureus; assay: Antibacterial activity against methicillin-resistant Staphylococcus aureus NRS385 USA500 after 18 to 24 hrs by broth microdilution assay; format: functional; how it was run: as §1
# [3] = tested on: Pseudomonas aeruginosa; assay: Antibacterial activity against Pseudomonas aeruginosa ATCC 15442 after 18 to 24 hrs by broth microdilution assay; format: functional
# How it was run: (§2)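 Broth microdilution MIC per CLSI guidelines with modifications. Bacteria grown in TSB and exposed to compounds or control antibiotics in triplicate. Plates incubated aerobically at 37 °C for 18–24 h. MIC taken as the lowest concentration with no visible growth.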
# [4] = tested on: Staphylococcus aureus; assay: Antibacterial activity against methicillin-sensitive Staphylococcus aureus NRS107 after 18 to 24 hrs by broth microdilution assay; format: functional; how it was run: as §1
# [5] = tested on: Staphylococcus aureus; assay: Antibacterial activity against vancomycin-resistant Staphylococcus aureus VRS11a after 18 to 24 hrs by broth microdilution assay; format: functional; how it was run: as §1
# [6] = tested on: Klebsiella pneumoniae; assay: Antibacterial activity against Klebsiella pneumoniae ATCC BAA-1705 after 18 to 24 hrs by broth microdilution assay; format: functional; how it was run: as §2
# [7] = tested on: Acinetobacter baumannii; assay: Antibacterial activity against Acinetobacter baumannii BAA1605 after 18 to 24 hrs by broth microdilution assay; format: functional; how it was run: as §2
# [8] = tested on: Enterobacter cloacae; assay: Antibacterial activity against Enterobacter cloacae BAA1134 after 18 to 24 hrs by broth microdilution assay; format: functional; how it was run: as §2
# [9] = tested on: Staphylococcus epidermidis; assay: Antibacterial activity against methicillin-resistant Staphylococcus epidermidis NRS101 after 18 to 24 hrs by broth microdilution assay; format: functional; how it was run: as §1
# [10] = tested on: Streptococcus pneumoniae; assay: Antibacterial activity against penicillin-resistant Streptococcus pneumoniae ATCC 700677 after 18 to 24 hrs by broth microdilution assay; format: functional
# How it was run: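 CLSI broth microdilution with modifications. Bacteria exposed to compounds in triplicate and incubated at 37 °C with 5% CO₂ for 18–24 h. MIC is the lowest concentration preventing visible growth.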
# [11] = tested on: Staphylococcus aureus; assay: Antibacterial activity against methicillin-resistant Staphylococcus aureus NRS119 after 18 to 24 hrs by broth microdilution assay; format: functional; how it was run: as §1
# [12] = tested on: Enterococcus faecium; assay: Antibacterial activity against vancomycin-resistant Enterococcus faecium ATCC 700221 after 18 to 24 hrs by broth microdilution assay; format: functional
# How it was run: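 Broth microdilution per CLSI with modifications. Cultured in BHI and exposed to compounds in triplicate. Incubated aerobically at 37 °C for 18–24 h. MIC read as the lowest concentration with no visible growth.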
# [13] = tested on: Staphylococcus aureus; assay: Antibacterial activity against vancomycin-resistant Staphylococcus aureus VRS10 after 18 to 24 hrs by broth microdilution assay; format: functional; how it was run: as §1
# [14] = tested on: Staphylococcus aureus; assay: Antibacterial activity against methicillin-resistant Staphylococcus aureus USA300 NRS384 after 18 to 24 hrs by broth microdilution assay; format: functional; how it was run: as §1
# [15] = tested on: Escherichia coli; assay: Antibacterial activity against AcrAB-TolC deficient Escherichia coli […] after 18 to 24 hrs in absence of colistin by broth microdilution method; format: functional; how it was run: as §2
# [16] = tested on: Pseudomonas aeruginosa; assay: Antibacterial activity against Pseudomonas aeruginosa ATCC 15442 after 18 to 24 hrs in presence of colistin by broth microdilution assay; format: functional
# How it was run: (§3)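 To permeabilize the outer membrane, CLSI broth microdilution in TSB (triplicate) was run with subinhibitory colistin: ¼ × MIC for A. baumannii, E. cloacae and E. coli strains, and P. aeruginosa; ½ × MIC for K. pneumoniae. Plates incubated aerobically at 37 °C for 18–24 h. MIC taken as the lowest concentration with no visible growth.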
# [17] = tested on: Escherichia coli; assay: Antibacterial activity against Escherichia coli BW25113 after 18 to 24 hrs in presence of colistin by broth microdilution method; format: functional; how it was run: as §3
# [18] = tested on: Klebsiella pneumoniae; assay: Antibacterial activity against Klebsiella pneumoniae ATCC BAA-1705 after 18 to 24 hrs in presence of colistin by broth microdilution assay; format: functional; how it was run: as §3
# [19] = tested on: Enterobacter cloacae; assay: Antibacterial activity against Enterobacter cloacae BAA1134 after 18 to 24 hrs in presence of colistin by broth microdilution assay; format: functional; how it was run: as §3
# [20] = tested on: Acinetobacter baumannii; assay: Antibacterial activity against Acinetobacter baumannii BAA1605 after 18 to 24 hrs in presence of colistin by broth microdilution assay; format: functional; how it was run: as §3
# [21] = tested on: Escherichia coli; assay: Antibacterial activity against Escherichia coli BW25113 after 18 to 24 hrs in absence of colistin by broth microdilution method; format: functional; how it was run: as §2
# [22] = tested on: Escherichia coli; assay: Antibacterial activity against AcrAB-TolC deficient Escherichia coli […] after 18 to 24 hrs in presence of colistin by broth microdilution method; format: functional; how it was run: as §3
# [23] = clinical; details: human, in vivo, iv, 625 mg
# [24] = Cmax in human at 625 mg, iv; format: ADME; design: dose 625 mg, route intravenous; details: in vivo
# [25] = Cmax in human at 625 mg, po; format: ADME; design: dose 625 mg, route oral; details: in vivo
# [26] = Tmax in human at 625 mg, po; format: ADME; details: in vivo
# [27] = Clearance in human at 625 mg, iv; format: ADME; details: in vivo
# [28] = Tmax in human at 625 mg, iv; format: ADME; details: in vivo
# [29] = tested on: Staphylococcus aureus; assay: Bacteriostatic activity against methicillin-resistant Staphylococcus aureus USA400 NRS123 at 4 times MIC measured after 24 hrs by time-kill assay; format: functional, organism-based
# [30] = Cytotoxicity against human HaCaT cells assessed as cell viability at 128 uM measured after 24 hrs by MTS assay; format: cell-based; details: read-out: Activity
# How it was run: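 HaCaT keratinocytes grown in DMEM with 10% FBS at 37 °C, 5% CO₂. Compounds tested at 16, 32, 64 and 128 µM in triplicate for 24 h; controls received matching DMSO. Viability expressed as percent of DMSO-treated cells (mean ± SD).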
# [31] = tested on: Mus musculus; assay: Induction of inflammation in wounded skin area of Balb/c mouse infected with methicillin-resistant Staphylococcus aureus USA300 at 2% administered topically twice daily for 5 consecutive days measured 4 times daily during compound dosing; format: organism-based; details: in vivo, topical_or_ocular
# How it was run: (§4)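 Female Balb/c mice with intradermal MRSA USA300 abscesses were treated topically twice daily for 5 days with a 2% suspension in petroleum jelly, alongside a vehicle group. Mice were checked at least four times daily during infection and treatment for adverse reactions. Wounds were examined for inflammation and toxicity.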
# [32] = Toxicity in wounded skin area of Balb/c mouse infected with methicillin-resistant Staphylococcus aureus USA300 at 2% administered topically twice daily for 5 consecutive days measured 4 times daily during compound dosing; details: in vivo, topical_or_ocular; how it was run: as §4
# [33] = tested on: Staphylococcus aureus; assay: Antibacterial activity against methicillin-resistant Staphylococcus aureus USA300 infected in Balb/c mouse assessed as reduction in bacterial burden in wounded skin area at 2% administered topically twice daily for 5 consecutive days measured 12 hrs post last dose relative to control; format: functional; design: scale not given: the % may be the effect or the level left
# How it was run: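 Eight-week-old female Balb/c mice (n = 5 per group) received an intradermal injection of 40 μL of 1.32 × 10⁹ CFU/mL MRSA USA300. From abscess formation (~48 h), a 2% suspension in petroleum jelly was applied topically twice daily for 5 days, with a vehicle-only group. Mice were euthanized 12 h after the last dose. Wounds were homogenized in PBS, serially diluted and plated on mannitol salt agar (≥16 h, 37 °C). CFU reduction was calculated against vehicle.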
smiles,measurement,setting,value
N#Cc1ccc(CCC2CCNc3ccccc32)cc1 (configuration not stated),MIC,[1],32 µM
N#Cc1ccc(CCc2ccccc2C#N)cc1,MIC,[1],> 64 µM
CN[C@H](CC(C)C)C(=O)N[C@H]1C(=O)N[C@@H](CC(N)=O)C(=O)N[C@H]2C(=O)N[C@H]3C(=O)N[C@H](C(=O)N[C@H](C(=O)O)c4cc(O)cc(O)c4-c4cc3ccc4O)[C@H](O)c3ccc(c(Cl)c3)Oc3cc2cc(c3O[C@@H]2O[C@H](CO)[C@@H](O)[C@H](O)[C@H]2O[C@H]2C[C@](C)(N)[C@H](O)[C@H](C)O2)Oc2ccc(cc2Cl)[C@H]1O [VANCOMYCIN],MIC,[2],1 µM
same,MIC,[3],> 64 µM
same,MIC,[4],1 µM
same,MIC,[5],> 64 µM
same,MIC,[6],> 64 µM
same,MIC,[7],32 µM
same,MIC,[8],> 64 µM
same,MIC,[9],4 µM
same,MIC,[10],1 µM
same,MIC,[11],1 µM
same,MIC,[12],> 64 µM
same,MIC,[13],> 64 µM
same,MIC,[14],1 µM
same,MIC,[1],1 µM
CC[C@H]1OC(=O)[C@H](C)[C@@H](O[C@H]2C[C@@](C)(OC)[C@@H](O)[C@H](C)O2)[C@H](C)[C@@H](O[C@@H]2O[C@H](C)C[C@H](N(C)C)[C@H]2O)[C@](C)(O)C[C@@H](C)C(=O)[C@H](C)[C@@H](O)[C@]1(C)O [ERYTHROMYCIN],MIC,[3],> 64 µM
same,MIC,[15],2 µM
same,MIC,[16],4 µM
same,MIC,[17],1 µM
same,MIC,[6],> 64 µM
same,MIC,[7],16 µM
same,MIC,[8],> 64 µM
same,MIC,[18],16 µM
same,MIC,[19],1 µM
same,MIC,[20],4 µM
same,MIC,[21],64 µM
same,MIC,[22],0.5 µM
N#Cc1ccc(/C=C/c2ccc(Cl)c(Cl)c2)cc1,MIC,[1],> 64 µM
N#Cc1ccc(CCc2ccc(C#N)cc2)cc1,MIC,[1],> 64 µM
CC(=O)NC[C@H]1CN(c2ccc(N3CCOCC3)c(F)c2)C(=O)O1 [LINEZOLID],MIC,[2],4 µM
same,half-life,[23],4.4 h
same,MIC,[3],> 64 µM
same,MIC,[4],2 µM
same,Cmax,[24],13400 ng/mL
same,MIC,[15],16 µM
same,Cmax,[25],12700 ng/mL
same,Tmax,[26],1.33 h
same,MIC,[16],> 64 µM
same,MIC,[5],2 µM
same,MIC,[17],> 64 µM
same,clearance,[27],1.74 mL/min/kg
same,MIC,[6],> 64 µM
same,MIC,[7],> 64 µM
same,MIC,[8],> 64 µM
same,MIC,[18],> 64 µM
same,MIC,[9],2 µM
same,MIC,[10],2 µM
same,MIC,[19],16 µM
same,MIC,[11],32 µM
same,MIC,[12],0.5 µM
same,MIC,[13],2 µM
same,MIC,[14],2 µM
same,MIC,[20],> 64 µM
same,MIC,[21],> 64 µM
same,Tmax,[28],0.5 h
same,MIC,[1],1 µM
same,MIC,[22],16 µM
N#Cc1ccc(/C=C/c2ccco2)cc1,MIC,[1],32 µM
N#Cc1ccc(CCc2ccncc2)cc1,MIC,[1],64 µM
N#Cc1ccc(/C=C/c2ccc(C#N)cc2)cc1,MIC,[2],8 µM
same,MIC,[3],> 64 µM
same,MIC,[4],4 µM
same,MIC,[15],> 64 µM
same,Activity,[29],Active
same,MIC,[16],> 64 µM
same,MIC,[5],8 µM
same,MIC,[17],> 64 µM
same,MIC,[6],> 64 µM
same,"viability at 24 h, 128 µM",[30],> 90%
same,MIC,[7],> 64 µM
same,MIC,[8],> 64 µM
same,MIC,[18],> 64 µM
same,MIC,[9],1 µM
same,Activity,[31],Non-Toxic
same,MIC,[10],8 µM
same,MIC,[19],4 µM
same,MIC,[11],1 µM
same,Activity,[32],Non-Toxic
same,Activity,[33],79.02%
same,MIC,[12],> 64 µM
same,MIC,[13],8 µM
same,MIC,[14],2 µM
same,MIC,[20],16 µM
same,MIC,[21],> 64 µM
same,MIC,[1],8 µM
same,MIC,[22],> 64 µM
COc1ccc(/C=C/c2ccc(C#N)cc2)cc1,MIC,[1],32 µM
N#Cc1ccc(/C=C/c2ccccc2C#N)cc1,MIC,[1],16 µM
N#Cc1ccc(/C=C/c2ccc3ccccc3n2)cc1,MIC,[11],4 µM
same,MIC,[13],32 µM
same,MIC,[14],4 µM
same,MIC,[1],8 µM
N#Cc1ccccc1/C=C/c1ccccc1,MIC,[11],4 µM
same,MIC,[14],4 µM
N#Cc1ccc(/C=C/c2ccc(C(F)(F)F)cc2)cc1,MIC,[1],32 µM
N#Cc1ccc(CCC2CCc3ccccc3N2)cc1 (configuration not stated),MIC,[1],16 µM
N#Cc1ccc(CCc2ccccn2)cc1,MIC,[1],> 64 µM
N#Cc1ccc(CCc2cccnc2)cc1,MIC,[1],> 64 µM
N#Cc1ccc(CCc2cccc(C#N)c2)cc1,MIC,[1],32 µM
CC(=O)O[C@H]1C[C@@]2(C)[C@@H](C[C@@H](O)[C@H]3[C@@]4(C)CC[C@@H](O)[C@@H](C)[C@@H]4CC[C@@]32C)/C1=C(\CCC=C(C)C)C(=O)O [FUSIDIC ACID],Activity,[31],Non-Toxic
same,Activity,[32],Non-Toxic
same,Activity,[33],77.78%
CC/C(=C\c1ccccc1C#N)c1ccccc1,MIC,[14],4 µM
N#Cc1ccc(/C=C/c2ccc(F)cc2)cc1,MIC,[1],64 µM
N#Cc1ccc(/C=C/c2ccnc3ccccc23)cc1,MIC,[1],> 64 µM
COc1cc(/C=C/c2ccc(C#N)cc2)cc(OC)c1,MIC,[1],64 µM
